Columns and labels:
[1] = Selectivity ratio of alpha1 beta-3 gamma2 GABA A / BzR and alpha5 beta-3 gamma2 GABA A / BzR
[2] = target: T1, GABA-A receptor; alpha-3/beta-3/gamma-2 (Homo sapiens, UniProt P18507+P28472+P34903); assay: Binding affinity for human recombinant gamma-aminobutyric-acid (GABA) A receptor alpha-3-beta-3-gamma-2; assay type: protein-complex assay
T1 sequence (P18507 whole entry): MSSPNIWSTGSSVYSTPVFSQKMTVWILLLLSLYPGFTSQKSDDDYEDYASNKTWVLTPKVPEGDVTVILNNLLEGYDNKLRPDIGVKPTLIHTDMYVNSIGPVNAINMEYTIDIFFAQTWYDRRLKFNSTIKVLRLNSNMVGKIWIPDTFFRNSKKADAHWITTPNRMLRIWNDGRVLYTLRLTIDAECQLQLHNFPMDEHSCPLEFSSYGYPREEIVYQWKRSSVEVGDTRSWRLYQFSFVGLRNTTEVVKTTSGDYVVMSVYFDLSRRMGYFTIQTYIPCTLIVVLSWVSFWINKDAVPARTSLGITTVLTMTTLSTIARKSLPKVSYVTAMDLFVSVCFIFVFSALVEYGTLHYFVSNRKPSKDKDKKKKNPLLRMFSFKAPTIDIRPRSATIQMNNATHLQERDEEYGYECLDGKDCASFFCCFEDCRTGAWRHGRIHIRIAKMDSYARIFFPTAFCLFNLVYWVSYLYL
T1 sequence (P28472 whole entry): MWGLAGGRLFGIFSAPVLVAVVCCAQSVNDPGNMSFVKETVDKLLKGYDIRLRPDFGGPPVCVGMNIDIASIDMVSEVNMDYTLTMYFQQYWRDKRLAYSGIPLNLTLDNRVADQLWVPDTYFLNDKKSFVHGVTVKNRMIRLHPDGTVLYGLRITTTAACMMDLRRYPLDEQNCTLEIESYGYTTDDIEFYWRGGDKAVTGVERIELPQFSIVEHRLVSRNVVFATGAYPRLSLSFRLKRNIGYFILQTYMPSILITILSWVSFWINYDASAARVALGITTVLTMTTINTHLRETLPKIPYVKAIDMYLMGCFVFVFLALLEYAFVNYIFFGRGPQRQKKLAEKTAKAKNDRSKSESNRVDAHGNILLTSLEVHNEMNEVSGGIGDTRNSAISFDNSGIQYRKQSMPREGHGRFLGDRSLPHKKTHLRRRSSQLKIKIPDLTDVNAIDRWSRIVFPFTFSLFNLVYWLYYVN
T1 sequence (P34903 whole entry): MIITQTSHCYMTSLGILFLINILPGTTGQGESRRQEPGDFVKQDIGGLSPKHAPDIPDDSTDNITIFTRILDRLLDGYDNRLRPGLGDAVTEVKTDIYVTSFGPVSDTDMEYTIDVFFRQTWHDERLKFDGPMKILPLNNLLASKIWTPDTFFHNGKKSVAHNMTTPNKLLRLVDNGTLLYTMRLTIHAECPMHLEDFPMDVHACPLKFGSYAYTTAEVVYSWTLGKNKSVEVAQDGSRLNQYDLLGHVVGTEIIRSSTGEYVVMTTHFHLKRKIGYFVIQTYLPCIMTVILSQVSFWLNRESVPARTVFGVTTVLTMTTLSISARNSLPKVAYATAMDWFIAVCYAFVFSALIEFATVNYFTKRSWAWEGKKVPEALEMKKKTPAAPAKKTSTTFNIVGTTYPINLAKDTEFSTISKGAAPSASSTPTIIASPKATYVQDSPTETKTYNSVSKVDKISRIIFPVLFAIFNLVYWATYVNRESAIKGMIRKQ

[3] = target: GABA-A receptor; alpha-6/beta-3/gamma-2 (Homo sapiens, UniProt P18507+P28472+Q16445); assay: Binding affinity for human recombinant gamma-aminobutyric-acid (GABA) A receptor alpha-6-beta-3-gamma-2; assay type: protein-complex assay
Outline: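 Ltk⁻ cells expressing human α6β3γ2 were harvested by scraping into PBS, centrifuged at 3000g and resuspended in 10 mM KH₂PO₄/100 mM KCl (pH 7.4). Incubation was 1 h at 4 °C with filter harvest and scintillation counting.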

[4] = target: T2, GABA-A receptor; alpha-5/beta-3/gamma-2 (Homo sapiens, UniProt P18507+P28472+P31644); assay: Binding affinity for human recombinant gamma-aminobutyric-acid (GABA) A receptor alpha-5-beta-3-gamma-2; assay type: protein-complex assay
T2 sequence (P18507 whole entry): T1 sequence (P18507 whole entry)
T2 sequence (P28472 whole entry): T1 sequence (P28472 whole entry)
T2 sequence (P31644 whole entry): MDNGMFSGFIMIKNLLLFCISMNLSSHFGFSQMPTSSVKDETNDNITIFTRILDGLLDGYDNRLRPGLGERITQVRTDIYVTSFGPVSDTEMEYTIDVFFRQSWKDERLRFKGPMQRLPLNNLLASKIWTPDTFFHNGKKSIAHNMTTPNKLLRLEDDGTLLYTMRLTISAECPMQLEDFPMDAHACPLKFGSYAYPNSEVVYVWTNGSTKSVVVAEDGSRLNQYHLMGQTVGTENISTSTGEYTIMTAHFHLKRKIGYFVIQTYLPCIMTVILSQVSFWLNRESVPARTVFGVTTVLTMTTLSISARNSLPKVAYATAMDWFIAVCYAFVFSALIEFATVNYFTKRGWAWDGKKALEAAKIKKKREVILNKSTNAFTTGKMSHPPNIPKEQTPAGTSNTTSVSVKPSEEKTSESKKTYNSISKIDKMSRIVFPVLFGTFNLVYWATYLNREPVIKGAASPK

[5] = target: T3, GABA-A receptor; alpha-1/beta-3/gamma-2 (Homo sapiens, UniProt P14867+P18507+P28472); assay: Binding affinity for human recombinant gamma-aminobutyric-acid (GABA) A receptor alpha-1-beta-3-gamma-2; assay type: protein-complex assay
T3 sequence (P14867 whole entry): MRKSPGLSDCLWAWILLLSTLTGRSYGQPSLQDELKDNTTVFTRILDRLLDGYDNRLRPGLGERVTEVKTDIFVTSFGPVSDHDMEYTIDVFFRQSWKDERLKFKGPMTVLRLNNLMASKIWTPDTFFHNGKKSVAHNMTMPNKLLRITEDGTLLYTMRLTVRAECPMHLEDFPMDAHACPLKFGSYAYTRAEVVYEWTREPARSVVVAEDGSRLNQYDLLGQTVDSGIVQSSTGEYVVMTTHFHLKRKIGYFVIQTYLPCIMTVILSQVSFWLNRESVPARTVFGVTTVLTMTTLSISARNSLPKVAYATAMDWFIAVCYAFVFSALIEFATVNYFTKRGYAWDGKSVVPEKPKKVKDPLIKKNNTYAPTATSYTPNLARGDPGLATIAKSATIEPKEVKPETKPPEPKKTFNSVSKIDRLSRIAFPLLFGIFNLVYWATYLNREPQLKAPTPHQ
T3 sequence (P18507 whole entry): T1 sequence (P18507 whole entry)
T3 sequence (P28472 whole entry): T1 sequence (P28472 whole entry)

GABA-A receptor; alpha-6/beta-3/gamma-2, sequence (Q16445 whole entry, one chain of several): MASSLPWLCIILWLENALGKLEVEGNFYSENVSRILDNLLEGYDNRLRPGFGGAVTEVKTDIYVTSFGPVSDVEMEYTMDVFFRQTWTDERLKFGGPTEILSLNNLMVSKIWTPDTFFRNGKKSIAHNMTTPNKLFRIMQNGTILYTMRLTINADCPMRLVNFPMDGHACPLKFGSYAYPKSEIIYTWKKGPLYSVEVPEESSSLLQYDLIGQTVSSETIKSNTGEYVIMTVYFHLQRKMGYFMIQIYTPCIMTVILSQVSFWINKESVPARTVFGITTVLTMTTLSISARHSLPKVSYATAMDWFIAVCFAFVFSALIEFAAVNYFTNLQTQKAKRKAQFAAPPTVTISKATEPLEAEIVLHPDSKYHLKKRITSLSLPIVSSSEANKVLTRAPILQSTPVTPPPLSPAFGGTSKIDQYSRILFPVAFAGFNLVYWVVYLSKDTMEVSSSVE

| Structure (SMILES) | Ratio [1] | also measured |
| --- | --- | --- |
| COc1ccc2c(c1)C(=O)N(C)Cc1c(C(=O)OC(C)(C)C)ncn1-2 | 23 |  |
| C#Cc1ccc2c(c1)C(=O)N1CC[C@H]1c1c(-c3nc(CC)no3)ncn1-2 | 17 |  |
| CN1Cc2c(C(=O)OC(C)(C)C)ncn2-c2ccc(O)cc2C1=O | 10.7 |  |
| C#Cc1ccc2c(c1)C(=O)N(C)Cc1c(C(=O)OCC)ncn1-2 | 58 |  |
| CN1Cc2c(C(=O)OCC3CC3)ncn2-c2ccc(Cl)cc2C1=O | 1.7 |  |
| CN1C(=O)CN=C(c2ccccc2[N+](=O)[O-])c2cc([N+](=O)[O-])ccc21 | 0.06 | Ki [2]: 0.76 nM; Ki [3]: > 10000 nM; Ki [4]: 7.7 nM; Ki [5]: 0.49 nM |
| CCCCCc1ncn2c1CN(C)C(=O)c1cc(Cl)ccc1-2 | 5.6 |  |
| CC#Cc1ccc2c(c1)C(=O)N(C)Cc1c(C(=O)OCC)ncn1-2 | 6 |  |
| CCOC(=O)c1ncn2c1[C@@H]1CCCN1C(=O)c1cc(OC)ccc1-2 | 108 | Ki [2]: 24.5 nM |
| CCOC(=O)c1ncn2c1CN(C)C(=O)c1cc(Br)ccc1-2 | 3.7 |  |
| CN1Cc2c(C(=O)OC(C)(C)C)ncn2-c2ccc(Cl)cc2C1=O | 26.6 |  |
| CCOCc1ncn2c1CN(C)C(=O)c1cc(Cl)ccc1-2 | > 3.6 |  |
| CCOC(=O)c1ncn2c1[C@@H]1CCCN1C(=O)c1cc(Br)ccc1-2 | 49 |  |
| CCCOc1ccc2[nH]c3cnc(OCCC)c(COC)c3c2c1 |  | Ki [3]: > 1000 nM |
| CN1Cc2c(C(=O)OC(C)(C)C)ncn2-c2ccc(N3CCCC3)cc2C1=O | 0.63 |  |
| CN1C(=O)CN=C(c2ccccc2)c2cc(Cl)ccc21 [DIAZEPAM] |  | Ki [3]: > 3000 nM |
| CCOC(=O)c1ncn2c1CN(C)C(=O)c1cc(C#C[Si](C)(C)C)ccc1-2 | 24.2 |  |
| C#Cc1ccc2c(c1)C(=O)N1CCC[C@H]1c1c(-c3nc(C)no3)ncn1-2 | 24 |  |
| CCOC(=O)c1ncn2c1CN(C)C(=O)c1cc(Cl)ccc1-2 | 8 |  |

| Structure (SMILES) | Ratio [1] | also measured |
| --- | --- | --- |
| COCc1c(C(=O)OC(C)C)ncc2[nH]c3ccc(OCc4ccccc4)cc3c12 [ABECARNIL] |  | Ki [3]: > 1000 nM |
| C#Cc1ccc2c(c1)C(=O)N1CC[C@H]1c1c(C(=O)OCC)ncn1-2 | 57 |  |
| [N-]=[N+]=Nc1ccc2c(c1)C(c1ccccc1N=[N+]=[N-])=NCC(=O)N2 | 1.32 | Ki [2]: 4620 nM; Ki [3]: > 1000 nM; Ki [4]: 1640 nM; Ki [5]: 2160 nM |
| C#Cc1ccc2c(c1)C(=O)N1CCC[C@H]1c1c(C(=O)OCC)ncn1-2 | 45 |  |
| CCOC(=O)c1ncn2c1CN(C)C(=O)c1cc(CC)ccc1-2 | 13.6 |  |
| CCOC(=O)c1ncn2c1[C@@H]1CCCN1C(=O)c1cc(C#C[Si](C)(C)C)ccc1-2 | 50 |  |
| CCOC(=O)c1ncn2c1[C@@H]1CCN1C(=O)c1cc(C#C[Si](C)(C)C)ccc1-2 | 32 |  |
| CN1Cc2c(C(=O)OC(C)(C)C)ncn2-c2ccc(C#CC[Si](C)(C)C)cc2C1=O | 12 |  |
| COc1ccc(-n2nc3c4cc(Cl)ccc4[nH]cc-3c2=O)cc1 |  | Ki [2]: 0.2 nM; Ki [3]: 1.9 nM; Ki [4]: 0.32 nM; Ki [5]: 0.2 nM |
| CCc1ncn2c1CN(C)C(=O)c1cc(Cl)ccc1-2 | 2.2 |  |
| CCOC(=O)c1ncn2c1CN(C)C(=O)c1cc(OCC)ccc1-2 | 12.4 |  |
| CCCCC(=O)c1ncn2c1CN(C)C(=O)c1cc(Cl)ccc1-2 | 9.6 |  |
| CN1Cc2c(C(=O)OC(C)(C)C)ncn2-c2ccc(N=C=S)cc2C1=O | 6.8 |  |
| C#Cc1ccc2c(c1)C(=O)N1CCC[C@H]1c1c(-c3nc(CC)no3)ncn1-2 | 36 |  |
| C=Cc1ccc2c(c1)C(=O)N(C)Cc1c(C(=O)OCC)ncn1-2 | 20.8 |  |
| COCc1ncn2c1CN(C)C(=O)c1cc(Cl)ccc1-2 | > 7.7 |  |
| C#Cc1ccc2c(c1)C(=O)N1CCC[C@@H]1c1c(C(=O)OCC)ncn1-2 | 39 |  |
| CCOC(=O)c1ncn2c1[C@@H]1CCN1C(=O)c1cc(Br)ccc1-2 | 56 |  |
| C#Cc1ccc2c(c1)C(=O)N(C)Cc1c(C(=O)OC(C)(C)C)ncn1-2 | 67.3 |  |

| Structure (SMILES) | Ratio [1] | also measured |
| --- | --- | --- |
| CCN(CC)Cc1ncn2c1CN(C)C(=O)c1cc(Cl)ccc1-2 | 3.2 |  |
| CN1Cc2c(C(=O)OC(C)(C)C)ncn2-c2ccc(C#C[Si](C)(C)C)cc2C1=O | 75.5 |  |
| COC(=O)c1cc2c3cc(SC#N)ccc3nc-2c[nH]1 |  | Ki [2]: 30 nM; Ki [3]: > 10000 nM; Ki [4]: 141 nM; Ki [5]: 3.41 nM |
| COc1ccc(-n2nc3c4ccc(OC)cc4[nH]cc-3c2=O)cc1 |  | Ki [2]: 0.79 nM; Ki [3]: 10 nM; Ki [4]: 0.52 nM; Ki [5]: 0.34 nM |
| CN1Cc2c(CCl)ncn2-c2ccc(Cl)cc2C1=O | > 10.5 |  |
| CN1Cc2c(C(=O)OC(C)(C)C)ncn2-c2ccc(I)cc2C1=O | 25.5 |  |
| CC(C)N(Cc1ncn2c1CN(C)C(=O)c1cc(Cl)ccc1-2)C(C)C | 3.2 |  |
| CC(=O)c1ncn2c1CN(C)C(=O)c1cc(Cl)ccc1-2 | 6.7 |  |
| C#Cc1ccc2c(c1)C(=O)N1CCC[C@H]1c1c(-c3nc(C(C)C)no3)ncn1-2 | 15 |  |
| CCOc1cc2c(cn1)[nH]c1ccccc12 |  | Ki [2]: 28.2 nM; Ki [4]: 826 nM |
| CCOC(=O)c1ncn2c1[C@@H]1CCCN1C(=O)c1ccccc1-2 | 4.6 | Ki [2]: 7.1 nM; Ki [3]: > 300 nM; Ki [4]: 1.6 nM; Ki [5]: 7.3 nM |
| CN1Cc2c(C(=O)OC(C)(C)C)ncn2-c2ccc(Br)cc2C1=O | 24.3 |  |
| CCOC(=O)c1ncn2c1CN(C)C(=O)c1cc(C#N)ccc1-2 | 1.7 |  |
| CN1Cc2c(C(=O)OC(C)(C)C)ncn2-c2ccc([N+](=O)[O-])cc2C1=O | 3.7 |  |
| CCOC(=O)c1[nH]cc2nc3ccc(OCc4ccc5ccccc5c4)cc3c-2c1COC |  | Ki [2]: 293 nM; Ki [3]: > 1000 nM; Ki [4]: 323 nM; Ki [5]: 15.4 nM |
| C#Cc1ccc2c(c1)C(=O)N1CC[C@H]1c1c(-c3nc(C(C)C)no3)ncn1-2 | 18 |  |
| CCOC(=O)c1ncn2c1CN(C)C(=O)c1cc(N=[N+]=[N-])ccc1-2 [Ro-154513] |  | Ki [4]: 0.3 nM |
| CCc1ccc2c(c1)C(=O)N(C)Cc1c(C(=O)OC(C)(C)C)ncn1-2 | 8.6 |  |

From ChEMBL document CHEMBL1132940, “Pharmacophore/receptor models for GABA(A)/BzR subtypes (alpha1beta3gamma2, alpha5beta3gamma2, and alpha6beta3gamma2) via a comprehensive ligand-mapping approach” (J Med Chem, 2000)
